Assay outcomes deposited in PubChem BioAssay by several laboratories.
MLLE-PAM2 inh = inhibitors of PABP1 MLLE–PAM2 peptide binding, primary screen, biochemical, fluorescence polarization, FITC-PAM2, GST-MLLE | inhibition, % at 20 µM | 360,000 tested, 0.36% active | AID 588489, 2011; in the data active = inhibition above about 35%, passing the limit was not always enough;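 note: plate controls were DMSO wells with GST-MLLE for no effect and wells lacking GST-MLLE protein for full effect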
eIF4E 4G PPI = eIF4E–eIF4G protein interaction inhibitors, primary screen, biochemical, uHTS, TR-FRET, eIF4GI fragment; TR-FRET eIF4E-eIF4GI(517-606) binding, 2 h; 220,000 tested, 0.37% active; AID 782, 2007; inhibition, % at 21.7 µM;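 active = inhibition above about 30%, limit read from the data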;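 note: 0% = full FRET control wells and 100% = background wells lacking eIF4GI fragment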
PABP FP inh = PABP poly(A) RNA binding inhibitors, primary screen, biochemical, fluorescence polarization, uHTS. calls only at 35 µM. 290,000 tested, 1% active. Polyadenylate-binding protein 1 (Homo sapiens), P11940;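 note: calls also rest on retests at 20 µM and on dose response follow-up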
eIF4H FP inh = human eIF4H binding inhibitors, primary screen, translation initiation inhibitor project, biochemical, uHTS, fluorescence polarization; 290,000 tested, 0.94% active; eIF4H fluorescence polarization binding assay; Eukaryotic translation initiation factor 4H (Homo sapiens), Q15056; AID 2012, 2009; inhibition, % at 35 µM;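 note: calls also rest on retests at 20 µM and on dose response follow-up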
core dimer inh = inhibitors of HCV core protein dimerization, primary screen, biochemical, TR-FRET, high-throughput. TR-FRET GST/Flag-core106 dimerization, 1536-well. 300,000 tested, 0.33% active. AID 1899, 2009. inhibition, % at 5 µM;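 active = inhibition above the mean of all tested compounds plus 3 SD, set per screening campaign, cut at about 45% in these data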
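Assay system: GST-tagged and Flag-tagged HCV core protein residues 1-106 / Times: compound-protein-antibody incubation 4 h at 22.5 °C / Signal: time-resolved FRET, ex 340 nm, em 617 and 671 nm / Evaluation: % inhibition based on acceptor/donor emission ratio / Benchmarks: wells lacking GST-core106 and wells with excess unlabelled core106 / Repeats: singlicate, one well per compound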
UBC9 SUMO inh = inhibitors of in vitro SUMOylation cascade, primary screen, biochemical, HTRF, uHTS. 290,000 tested, 0.36% active. HTRF SUMOylation assay, SAE1/SAE2 + UBC9. inhibition, % at 35 µM. SUMO-conjugating enzyme UBC9 (Homo sapiens), P63279; in the data active = inhibition above about 50%, passing the limit was not always enough; inconclusive = no clear call, values can overlap the other calls
Target sequence (P63279 whole entry, looked up): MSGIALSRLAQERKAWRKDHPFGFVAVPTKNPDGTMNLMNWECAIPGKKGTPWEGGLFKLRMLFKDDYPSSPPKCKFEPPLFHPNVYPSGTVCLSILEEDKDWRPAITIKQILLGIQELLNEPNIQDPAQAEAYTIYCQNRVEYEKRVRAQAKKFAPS
Active calls of the source: *; i = inactive; u = inconclusive; x = no result given; + = active, no number; [ ] = dose if it differs, or a comment. This is a sample that favours compounds with a hit; in the whole collection about 1.8% have one here. Unless noted, the rule behind the calls is not given here.

SMILES | MLLE-PAM2 inh | eIF4E 4G PPI | PABP FP inh | eIF4H FP inh | core dimer inh | UBC9 SUMO inh
COc1ccc(C)cc1NC(=O)CN1CCCN(S(=O)(=O)c2ccc(Br)cc2)CC1 | 9 | x | i | -1 | 9 | -19
COc1ccccc1CNC(=O)[C@H](C)NC(=O)C1CCN(C(=O)[C@@H](N)CCSC)CC1 | 17 | x | i | -10 | 1 | 15
CC(C)c1nn2c(=O)cc(COc3cccc(NC(=O)c4ccco4)c3)nc2s1 | 7 | x | i | 2 | -9 | 13
CCn1c(C)nc2cc(N)ccc21 | 5 | 6 | i | 12 | -4 | 14
CCOC(=O)CC(=O)CSc1nc(-c2cccnc2)ccc1C#N | 3 | 2 | + | 69* | 5 | 39
O=C(O)Cc1n[nH]c(=O)c2ccccc12 | 2 | 4 | i | 1.1* | 3 | 5
COC(=O)C1=C(C(=O)OC)C(c2cc(Cl)ccc2O)c2sc(=O)[nH]c2S1 (stereo not drawn) | 33 | -1 | i | 7 | -4 | 2
COc1ccc(OC)c(NC(=O)NCCCCc2ccccc2)c1 | -8 | x | i | 7 | 2 | -9
CC(C)[C@@H](C(=O)N1CCNCC1)n1cc(CCO)nn1 | -3 | 1 | i | -8 | -8 | -7
Cc1c(C)n(O)c2ccc3nonc3c12 | -7 | -4 | i | 30 | -6 | 20
Cc1ccc(C(=O)N[C@H](C(=O)OCc2cc(=O)n3c(n2)sc2ccccc23)C(C)C)cc1 | -63 | 0 | i | 50 | 39 | -13
COc1cccc(OC)c1-c1nn2c(-c3cc(-c4ccccc4)n[nH]3)nnc2s1 | -213 | -216 | i | -8 | 54* | 3
Cc1ccc(C2C(C#N)=C(N)Oc3cc(N)ccc32)cc1 (stereo not drawn) | 3 | x | i | -9 | 1 | -10
O=S(=O)(NCC1CCC(NS(=O)(=O)c2c(F)cccc2F)CC1)c1ccc2c(c1)OCCO2 (stereo not drawn) | 1 | x | x | x | x | x
N#CC(C(=O)NCCc1ccccc1)c1nc2ccccc2nc1N1CCCCC1 (stereo not drawn) | -79 | 6 | i | 36 | 0 | -4
CCOC(=O)C1CCN(C(=O)C(CCSC)NC(=O)c2ccccc2OC)CC1 (stereo not drawn) | 5 | x | x | x | x | x
N#CC1=C(N)n2c(s/c(=C\c3cccs3)c2=O)=C(C#N)C1c1cccs1 (stereo not drawn) | -23 | 1 | i | 60 | 29 | 38
CC(=O)c1ccc(NC(=O)C2CCCNC2=O)cc1 (stereo not drawn) | 40* | -4 | i | -1 | -2 | 0
N=C1/C(=C/c2ccc(-c3cccc(C(=O)O)c3)o2)C(=O)N=C2SC=C(c3ccccc3)N12 | -81 | 80* | + | 52* | 13 | 78*
COc1ccccc1N(Cc1cc(=O)[nH]c2ccccc12)C(=O)c1ccccc1 | -1 | 58* | i | -2 | 6 | 10
Cc1cc(=O)cc(C)n1-c1ccc(F)cc1F | 2 | -4 | + | 77 | -7 | -21
O=C(ONC(=O)C1C2C=CC(C2)C1C(=O)NOC(=O)c1ccccc1)c1ccccc1 (stereo not drawn) | -1 | x | x | x | x | x
Cc1ccc2nc(-c3ccccn3)cc(C(=O)N3CCN(c4ncccn4)CC3)c2c1 | -14 | 11 | i | 1 | 8 | 8
COc1ccc(CC2(c3ccccc3)NC(=O)NC2=O)cc1 (stereo not drawn) | -33 | x | x | x | x | x
Cc1ccc(-c2cnn3c(N4CCOCC4)cc(C)nc23)cc1 | -5 | x | i | -12 | x | 13
SMILES | MLLE-PAM2 inh | eIF4E 4G PPI | PABP FP inh | eIF4H FP inh | core dimer inh | UBC9 SUMO inh
Cc1ccc(-n2cccc2/C=C2/C(=N)N3C(=NC2=O)SN=C3S(C)(=O)=O)cc1 | -64 | 24 | i | 50 | 57* | 32
Cc1cscc(C)c1=S | 38* | x | x | x | x | x
Oc1cccc(NC(=S)N=Nc2c(O)[nH]c3ccccc23)c1 | 38* | 0 | i | 3 | -3 | -100
CCN(CC)CCCN1C(=O)CSC1c1ccc([N+](=O)[O-])cc1 (stereo not drawn) | 42* | 2 | i | -14 | -6 | -2
COc1ccc(C)c2sc(=NC(=O)c3ccc(C(C)=O)cc3)n(C)c12 | 13 | 7 | + | 90* | 16 | 35
COc1ccc(N2C(=O)CC(Sc3ccccc3C(=O)O)C2=O)c([N+](=O)[O-])c1 (stereo not drawn) | 28 | -2 | i | -5 | 1 | 19
CCC(C(=O)Nc1ccc(C(=O)O)cc1NC(=O)C(CC)c1ccccc1)c1ccccc1 (stereo not drawn) | -4 | x | i | -12 | 11 | 20
O=C(NC(Cc1ccccc1)C(=O)O)/C(=C\c1ccco1)NC(=O)c1ccccc1 (stereo not drawn) | 7 | 10 | + | 91* | -1 | 14
CC12CCC(O)CC1=CCC1C2CCC2(C)C1CCC21CCC(=O)O1 (stereo not drawn) | -4 | 5 | + | 12* | -2 | 20
CCN(CC(=O)Nc1ccccc1C(F)(F)F)C(=O)c1ccc(-n2nc(C)c(CCC(=O)OC)c2C)cc1 | -10 | x | x | x | x | x
Cc1nnc(NC(=O)CSc2nnc(-c3ccco3)n2C(C)C)s1 | 17 | x | i | 60 | 5 | 2
O=C(N/N=C/c1cc(Cl)cc(Cl)c1O)c1ccncc1 | 142 | 1 | u | u | -9 | 58*
COC(=O)c1sc(=S)sc1C(=O)OC | 52* | 7 | i | 8 | -2 | 15
CC1(C)Cc2c(sc(NC(=O)c3ccco3)c2C#N)C(C)(C)N1 | x | x | + | 61* | -9 | 22
CN1CCCc2cc(C=O)ccc21 | -8 | 3 | i | -4 | -5 | 33
NC(=NCc1ccc2c(c1)OCO2)NC(=O)c1ccccc1 | 7 | 68* | i | 5 | x | 32
Cc1ccc(S(=O)(=O)N2CCC(=O)CC2)cc1 | -4 | x | i | -2 | -10 | 8
S=c1nc[nH]c2c1sc1nc(N3CCOCC3)c3c(c12)CCCC3 | -2 | 1 | i | -6 | 61* | 33
CN1CCN(S(=O)(=O)c2ccc(NC(=O)Cc3cccs3)cc2)CC1 | -8 | -4 | i | -12 | 7 | -2
Cc1ccc(NC(=O)CN2C(=O)N/C(=C/c3cc(C)n(-c4cccc(C(=O)O)c4)c3C)C2=O)cc1 | 18 | 35* | + | 86* | x | 26
Cc1ccc2sc(C)[n+](CCCS(=O)(=O)[O-])c2c1 | 27 | 4 | i | -7 | -6 | 13
N#C/C(=C\c1ccc(Cl)cc1)c1nc2ccccc2o1 | 11 | 0 | + | 81* | -4 | 1
CC1CCN(c2ccc(NC(=S)NC(=O)c3ccco3)cc2)CC1 | 18 | -7 | i | -4 | 8 | -15
COc1cc(/C=N/OCC(=O)Nc2ccc(OC(F)F)cc2)ccc1OCc1ccccc1 | -57 | -1 | i | 66* | 1 | -3
